In the library only some 2.6% were active in any assay of this set; here they are far more common.
SENP1 FRET inh – human SENP1 catalytic domain inhibitors, primary screen, biochemical, FRET, uHTS | Sentrin-specific protease 1 (Homo sapiens), Q9P0U3 | recombinant SENP1 catalytic domain, CyPet-SUMO1-YPet FRET cleavage | inhibition, % at 10 µM | actives 0.21% (n = 360,000);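 active = inhibition at least 30% at 10 µM, raw YFP signal under a set limit, fluorescence ratio 0.5 to 1.5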;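 also: 0% = enzyme with DMSO and 100% = no enzyme wells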
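Controls: no-enzyme wells low, DMSO-plus-enzyme wells high control. Test system: human recombinant His6-tagged SENP1 catalytic domain enzyme. Reagent: SFCypet-SUMO1-SFYpet FRET protein substrate, 25 nM final. Doses: one dose per compound, 10 µM, 0.5% DMSO. Detection: FRET, CFP and YFP emission. Timing: 50 min reaction at room temperature.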
SENP7 inh – SENP7 protease inhibitors, primary screen, biochemical, luminescence, uHTS | actives 1.5% (n = 330,000) | inhibition, % at 5 µM | Sentrin-specific protease 7 (Homo sapiens), Q9BQF6 | recombinant SENP7, Z-RLRGG-aminoluciferin luminescence, 40 min;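 active = inhibition above about 50% at the single test dose, limit read from the data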;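 also: plate controls were DMSO with enzyme for no effect and no enzyme buffer wells for full effect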
SENP8 block-1 – human SENP8 protease inhibitors, primary screen, biochemical, fluorescence, Nedd8 protein substrate, uHTS. recombinant SENP8. inhibition, % at 20 µM. actives 0.64% (n = 360,000). AID 602440, 2012; in the data active = inhibition mostly above about 40%, no sharp cut-off; inactive = mostly below about 27%
Platelet DG rel – inhibitors of platelet dense granule secretion, primary screen, cell-based, MLPCN, human platelets. human platelet-rich plasma, SFLLRN dense granule ATP release, luminescence. inhibition, %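 (compounds screened at 7.5 µM in platelet-rich plasma)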. actives 0.22% (n = 300,000). AID 1663, 2009;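 active = mean replicate score, as percent of positive control, at or above 50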
SENP6 inh – SENP6 protease inhibitors, primary screen, biochemical, luminescence, uHTS. Recombinant SENP6 catalytic domain, aminoluciferin luminescence. AID 2599, 2010. actives 1.8% (n = 330,000). inhibition, % at 10 µM;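 active = inhibition above about 50% at the single tested dose, limit read from the data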;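 also: plate controls were DMSO wells with enzyme for no effect and DMSO wells lacking enzyme for full effect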
Target sequence (Q9GZR1 628-1112 limits assumed): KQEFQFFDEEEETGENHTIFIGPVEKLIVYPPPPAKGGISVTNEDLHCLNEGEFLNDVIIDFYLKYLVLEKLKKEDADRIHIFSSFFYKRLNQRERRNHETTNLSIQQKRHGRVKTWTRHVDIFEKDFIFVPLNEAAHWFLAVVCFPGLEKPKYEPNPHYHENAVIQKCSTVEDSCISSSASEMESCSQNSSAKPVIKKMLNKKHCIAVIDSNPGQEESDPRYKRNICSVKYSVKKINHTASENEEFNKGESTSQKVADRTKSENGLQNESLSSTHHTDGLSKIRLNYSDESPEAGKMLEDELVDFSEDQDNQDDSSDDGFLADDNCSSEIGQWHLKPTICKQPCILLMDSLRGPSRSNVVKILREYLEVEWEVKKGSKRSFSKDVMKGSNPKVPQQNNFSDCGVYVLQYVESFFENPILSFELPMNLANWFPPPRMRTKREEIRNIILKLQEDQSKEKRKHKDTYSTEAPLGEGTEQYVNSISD
SENP8 block-2 – SENP8 protease inhibitors, primary screen, biochemical, luminescence; Sentrin-specific protease 8 (Homo sapiens), Q96LD8; purified SENP8, Z-RLRGG-aminoluciferin cleavage; inhibition, % at 10 µM; actives 1.2% (n = 330,000); in the data active = inhibition above about 50%
SENP8 conf – SENP8 protease inhibitors, retest, confirmation, biochemical, luminescence, single concentration; inhibition, % at 12.5 µM; shares compounds with SENP7 inh; Recombinant SENP8, Z-RLRGG-aminoluciferin luminescence, 60 min; AID 488912, 2010; actives 40% (n = 6,200);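 active = mean inhibition across replicates above about 50%, limit read from the data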
SENP6 confirm – SENP6 protease inhibitors, confirmation, biochemical, luminescence, single concentration; shares compounds with SENP7 inh; recombinant SENP6, Z-RLRGG-aminoluciferin luminescence; inhibition, % at 12.5 µM; actives 58% (n = 6,200)
SENP7 conf – SENP7 protease inhibitors, retest, confirmation, biochemical, luminescence, single concentration. shares compounds with SENP7 inh. recombinant SENP7, Z-RLRGG-aminoluciferin luminescence, 40 min. inhibition, % at 12.5 µM. actives 69% (n = 6,200). AID 488917, 2010
Casp3 select – caspase-3 protease inhibitors, confirmation, selectivity assay for SENP inhibitor project, biochemical, single concentration | shares compounds with SENP7 inh | purified caspase-3, Z-DEVD-aminoluciferin luminescence, 60 min | inhibition, % at 12.5 µM | actives 60% (n = 6,200);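 active = mean inhibition above about 50%, limit read from the data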;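 also: plate controls were enzyme with DMSO for no effect and wells without caspase-3 for full effect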
Target sequence (P42574 28-227 limits assumed): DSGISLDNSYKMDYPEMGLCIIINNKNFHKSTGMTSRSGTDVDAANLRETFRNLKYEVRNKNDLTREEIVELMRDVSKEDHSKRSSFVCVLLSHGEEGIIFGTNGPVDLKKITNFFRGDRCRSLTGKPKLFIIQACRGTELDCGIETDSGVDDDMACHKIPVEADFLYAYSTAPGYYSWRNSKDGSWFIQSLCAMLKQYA
Luc interf – luminescence interference (SENP counter-screen) | actives 39% (n = 6,200) | inhibition, % at 12.5 µM | shares compounds with SENP7 inh | Pre-incubated SENP8/Z-RLRGG-aminoluciferin, luciferase luminescence interference;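 active = mean inhibition above about 50% when retested at one dose, limit read from the data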;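 also: plate controls were DMSO wells with completed reaction for no effect and substrate without enzyme for full effect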
Numbers without * were called inactive.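 The calls were made as follows, unless noted: active = mean inhibition above about 50% in the one-dose retest (limit read from the data); inactive = the rest.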

Results for Cc1ccc(C=C2C(=O)c3ccccc3C2=O)s1 ?
SENP1 FRET inh: 1; SENP7 inh: 92*; SENP8 block-1: 40; Platelet DG rel: 20; SENP6 inh: 70*; SENP8 block-2: 81*; SENP8 conf: 68*; SENP6 confirm: 94*; SENP7 conf: 99*; Casp3 select: 88*; Luc interf: 40

Results for Cc1occc1C(=O)Nc1ccc2ccccc2c1 ?
SENP1 FRET inh: -4; SENP7 inh: -5; SENP8 block-1: -18; Platelet DG rel: 21; SENP6 inh: -8; SENP8 block-2: 82*; SENP8 conf: 7; SENP6 confirm: 96*; SENP7 conf: 102*; Casp3 select: 92*; Luc interf: 95*

How did COc1cccc(-c2nc3ccccc3s2)c1 do in these assays?
SENP1 FRET inh: 6; SENP7 inh: 96*; SENP8 block-1: -14; Platelet DG rel: 11; SENP6 inh: 92*; SENP8 block-2: 95*; SENP8 conf: 96*; SENP6 confirm: 98*; SENP7 conf: 102*; Casp3 select: 95*; Luc interf: 95*

How did COc1cc(OC)cc(C(=O)Nc2ccc3nc4n(c(=O)c3c2)CCCC4)c1 do in these assays?
SENP1 FRET inh: 0; SENP7 inh: 86*; SENP8 block-1: 7; Platelet DG rel: 17; SENP6 inh: 87*; SENP8 block-2: 77*; SENP8 conf: 58*; SENP6 confirm: 82*; SENP7 conf: 96*; Casp3 select: 92*; Luc interf: 80*

How did c1coc(CNc2c3c(nc4ncnn24)CCCC3)c1 do in these assays?
SENP1 FRET inh: -1; SENP7 inh: 1; SENP8 block-1: -1; Platelet DG rel: 0; SENP6 inh: -19; SENP8 block-2: 1

Results for COc1cc(/C=C2\SC(=O)N(Cc3ccc(Cl)cc3)C2=O)cc([N+](=O)[O-])c1O ?
SENP1 FRET inh: 5; SENP8 block-1: 31

Results for Cc1ccc(Nc2nc3nonc3[nH]c2=O)cc1 ?
SENP1 FRET inh: 2; SENP7 inh: 60*; SENP8 block-1: 10; Platelet DG rel: 2; SENP6 inh: 36; SENP8 block-2: 60*; SENP8 conf: 75*; SENP6 confirm: 66*; SENP7 conf: 84*; Casp3 select: 74*; Luc interf: 71*

How did Cc1ccc(C(=O)Nc2cc3ccccc3oc2=O)cc1 do in these assays?
SENP1 FRET inh: 3; SENP7 inh: 98*; SENP8 block-1: -304; Platelet DG rel: 50*; SENP6 inh: 91*; SENP8 block-2: 89*; SENP8 conf: 33; SENP6 confirm: 33; SENP7 conf: 18; Casp3 select: 56*; Luc interf: 6

Results for Clc1cc(Cl)c2nc(N3CCOCC3)sc2c1 ?
SENP1 FRET inh: 1; SENP7 inh: 25; SENP8 block-1: 1; Platelet DG rel: 3; SENP6 inh: -39; SENP8 block-2: 14

How did C/C(=N\NC(=S)NC(C)C)c1ccco1 do in these assays?
SENP1 FRET inh: -1; SENP7 inh: 1; SENP8 block-1: 9; Platelet DG rel: 3; SENP6 inh: -8; SENP8 block-2: -5

What do the screens show for `CC(=O)Nc1ccc(Nc2ncnc3ccccc23)cc1`?
SENP7 inh: -4; Platelet DG rel: -1; SENP6 inh: -16; SENP8 block-2: -8

Results for O=C1C(Nc2ccccc2)=CC(c2ccc(O)cc2)N1c1ccccc1 (stereo not given) ?
SENP1 FRET inh: -73; SENP7 inh: 3; SENP8 block-1: -452; Platelet DG rel: -3; SENP6 inh: 58*; SENP8 block-2: 5; SENP8 conf: 9; SENP6 confirm: 5; SENP7 conf: -3; Casp3 select: 4; Luc interf: 2

What do the screens show for `Cc1ccc(-c2csc3ncnc(OCC(=O)NC(=O)NCc4ccco4)c23)cc1`?
SENP1 FRET inh: -5; SENP7 inh: 6; SENP8 block-1: -6; Platelet DG rel: -9; SENP6 inh: -2; SENP8 block-2: 3

What do the screens show for `CSC[C@H](NC(=O)Cc1c(C)c2cc3c(C)c(C)oc3cc2oc1=O)C(=O)N[C@@H](Cc1ccccc1)C(=O)O`?
SENP1 FRET inh: -49; SENP7 inh: 9; SENP8 block-1: -6; Platelet DG rel: 1; SENP6 inh: 0; SENP8 block-2: 6

Results for Nc1ccc(-c2nc3ccc(C(=O)O)cc3s2)cc1 ?
SENP1 FRET inh: -114; SENP8 block-1: -407; Platelet DG rel: 14

How did O=C(Nc1ccc(Cl)cn1)c1cccc(F)c1 do in these assays?
SENP1 FRET inh: 2; SENP7 inh: 89*; SENP8 block-1: 17; Platelet DG rel: 3; SENP6 inh: 91*; SENP8 block-2: 73*; SENP8 conf: 83*; SENP6 confirm: 85*; SENP7 conf: 97*; Casp3 select: 92*; Luc interf: 81*

How did COc1ccc([C@H]2Cc3cc(O)cc(O)c3C(=O)O2)cc1O do in these assays?
SENP1 FRET inh: -6; SENP7 inh: 90*; SENP8 block-1: -121; SENP6 inh: 95*; SENP8 block-2: 88*; SENP8 conf: 89*; SENP6 confirm: 88*; SENP7 conf: 98*; Casp3 select: 90*; Luc interf: 91*

Results for COC(=O)c1ccc(NC(=O)Nc2ccc(F)c(Cl)c2)cc1 ?
SENP1 FRET inh: 4; SENP7 inh: 58*; SENP8 block-1: 4; Platelet DG rel: 11; SENP6 inh: -50; SENP8 block-2: -1; SENP8 conf: 14; SENP6 confirm: 18; SENP7 conf: 84*; Casp3 select: 22; Luc interf: 26

Screening data as filed in PubChem.
